{"source": "ChEMBL document CHEMBL1151428", "about": "“Capability of 11 antipneumococcal antibiotics to select for resistance by multistep and single-step methodologies” (2007)", "format_in_all_cases": "functional", "key": {"Streptococcus pneumoniae [1]": {"tested_on": "Streptococcus pneumoniae", "assay": "Antimicrobial activity against drug-resistant Streptococcus pneumoniae isolate 3009 after 50 passages by multi-step resistance selection technique", "method_in_brief": "(§1)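 Daily serial passage in subinhibitory drug levels in 1 ml cation-adjusted Mueller-Hinton broth with 5% lysed horse blood; fresh broth for tigecycline. Each day, 10 μl were taken from the tube one to two dilutions below the MIC whose turbidity matched the growth control, and used to set the next MIC. […] MIC by macrodilution.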"}, "Streptococcus pneumoniae [2]": {"tested_on": "Streptococcus pneumoniae", "assay": "Antimicrobial activity against drug-resistant Streptococcus pneumoniae isolate 1076 by NCCLS M7-A7 method"}, "Streptococcus pneumoniae [3]": {"tested_on": "Streptococcus pneumoniae", "assay": "Antimicrobial activity against drug-resistant Streptococcus pneumoniae isolate 3676 after 50 passages with moxifloxacin measured after 10 antibiotic-free subculture by multi-step resistance selection technique"}, "Streptococcus pneumoniae [4]": {"tested_on": "Streptococcus pneumoniae", "assay": "Antimicrobial activity against drug-resistant Streptococcus pneumoniae isolate 3243 after 33 passages with azithromycin measured after 10 antibiotic-free subculture by multi-step resistance selection technique", "method_in_brief": "(§2)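 Mutants selected by daily broth passage in subinhibitory drug in cation-adjusted Mueller-Hinton broth with 5% lysed horse blood. Stability was tested by 10 daily passages on blood agar without antibiotic, then macrodilution MIC.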"}, "Streptococcus pneumoniae [5]": {"tested_on": "Streptococcus pneumoniae", "assay": "Antimicrobial activity against drug-resistant Streptococcus pneumoniae isolate 3243 after 29 passages with Telithromycin measured after 10 antibiotic-free subculture by multi-step resistance selection technique", "method_in_brief": "as §2"}, "Streptococcus pneumoniae [6]": {"tested_on": "Streptococcus pneumoniae", "assay": "Antimicrobial activity against drug-resistant Streptococcus pneumoniae isolate 1077 after 29 passages with azithromycin measured after 10 antibiotic-free subculture by multi-step resistance selection technique", "method_in_brief": "as §2"}, "Streptococcus pneumoniae [7]": {"tested_on": "Streptococcus pneumoniae", "assay": "Antimicrobial activity against drug-resistant Streptococcus pneumoniae isolate 2527 by NCCLS M7-A7 method"}, "Streptococcus pneumoniae [8]": {"tested_on": "Streptococcus pneumoniae", "assay": "Antimicrobial activity against drug-resistant Streptococcus pneumoniae isolate 3665 after 38 passages with moxifloxacin measured after 10 antibiotic-free subculture by multi-step resistance selection technique"}, "Streptococcus pneumoniae [9]": {"tested_on": "Streptococcus pneumoniae", "assay": "Antimicrobial activity against drug-resistant Streptococcus pneumoniae isolate 1077 after 49 passages with clindamycin measured after 10 antibiotic-free subculture by multi-step resistance selection technique"}, "Streptococcus pneumoniae [10]": {"tested_on": "Streptococcus pneumoniae", "assay": "Antimicrobial activity against drug-resistant Streptococcus pneumoniae isolate 3274 after 48 passages with Telithromycin measured after 10 antibiotic-free subculture by multi-step resistance selection technique", "method_in_brief": "as §2"}, "Streptococcus pneumoniae [11]": {"tested_on": "Streptococcus pneumoniae", "assay": "Antimicrobial activity against drug-resistant Streptococcus pneumoniae isolate 3413 after 30 passages with Telithromycin measured after 10 antibiotic-free subculture by multi-step resistance selection technique", "method_in_brief": "as §2"}, "Streptococcus pneumoniae [12]": {"tested_on": "Streptococcus pneumoniae", "assay": "Antimicrobial activity against drug-resistant Streptococcus pneumoniae isolate 3676 after 44 passages with clarithromycin measured after 10 antibiotic-free subculture by multi-step resistance selection technique"}, "Streptococcus pneumoniae [13]": {"tested_on": "Streptococcus pneumoniae", "assay": "Antimicrobial activity against drug-resistant Streptococcus pneumoniae isolate 37 after 14 passages with Telithromycin measured after 10 antibiotic-free subculture by multi-step resistance selection technique"}, "Streptococcus pneumoniae [14]": {"tested_on": "Streptococcus pneumoniae", "assay": "Antimicrobial activity against drug-resistant Streptococcus pneumoniae isolate 24 after 14 passages with Telithromycin measured after 10 antibiotic-free subculture by multi-step resistance selection technique", "method_in_brief": "as §2"}, "Streptococcus pneumoniae [15]": {"tested_on": "Streptococcus pneumoniae", "assay": "Antimicrobial activity against drug-resistant Streptococcus pneumoniae isolate 1077 by NCCLS M7-A7 method"}, "Streptococcus pneumoniae [16]": {"tested_on": "Streptococcus pneumoniae", "assay": "Antimicrobial activity against drug-resistant Streptococcus pneumoniae isolate 1076 after 35 passages with moxifloxacin measured after 10 antibiotic-free subculture by multi-step resistance selection technique", "method_in_brief": "as §2"}, "Streptococcus pneumoniae [17]": {"tested_on": "Streptococcus pneumoniae", "assay": "Antimicrobial activity against drug-resistant Streptococcus pneumoniae isolate 24 after 50 passages with moxifloxacin measured after 10 antibiotic-free subculture by multi-step resistance selection technique", "method_in_brief": "as §2"}, "Streptococcus pneumoniae [18]": {"tested_on": "Streptococcus pneumoniae", "assay": "Antimicrobial activity against drug-resistant Streptococcus pneumoniae isolate 3009 after 25 passages with clarithromycin measured after 10 antibiotic-free subculture by multi-step resistance selection technique"}, "Streptococcus pneumoniae [19]": {"tested_on": "Streptococcus pneumoniae", "assay": "Antimicrobial activity against drug-resistant Streptococcus pneumoniae isolate 1635 by NCCLS M7-A7 method"}, "Streptococcus pneumoniae [20]": {"tested_on": "Streptococcus pneumoniae", "assay": "Antimicrobial activity against drug-resistant Streptococcus pneumoniae isolate 1077 after 50 passages by multi-step resistance selection technique", "method_in_brief": "(§3)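 Daily serial passage in subinhibitory drug levels in 1 ml cation-adjusted Mueller-Hinton broth with 5% lysed horse blood; fresh broth for tigecycline. Each day, 10 μl were taken from the tube one to two dilutions below the MIC whose turbidity matched the growth control, and used to set the next MIC. MIC by macrodilution.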"}, "Streptococcus pneumoniae [21]": {"tested_on": "Streptococcus pneumoniae", "assay": "Antimicrobial activity against drug-resistant Streptococcus pneumoniae isolate 1635 after 50 passages by multi-step resistance selection technique", "method_in_brief": "as §3"}, "Streptococcus pneumoniae [22]": {"tested_on": "Streptococcus pneumoniae", "assay": "Antimicrobial activity against drug-resistant Streptococcus pneumoniae isolate 3009 after 19 passages with moxifloxacin measured after 10 antibiotic-free subculture by multi-step resistance selection technique", "method_in_brief": "as §2"}, "Streptococcus pneumoniae [23]": {"tested_on": "Streptococcus pneumoniae", "assay": "Antimicrobial activity against drug-resistant Streptococcus pneumoniae isolate 3676 after 50 passages by multi-step resistance selection technique", "method_in_brief": "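Daily serial passage in broth at subinhibitory drug levels: 1 ml cation-adjusted Mueller-Hinton broth with 5% lysed horse blood; fresh broth for tigecycline. Each day 10 μl inoculum taken from the tube one to two dilutions below MIC matching growth-control turbidity, used to set next MIC. Continued until ≥8-fold MIC rise, minimum 14, maximum 50 passages; MIC read by macrodilution.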"}, "Streptococcus pneumoniae [24]": {"tested_on": "Streptococcus pneumoniae", "assay": "Antimicrobial activity against drug-resistant Streptococcus pneumoniae isolate 37 after 50 passages by multi-step resistance selection technique", "method_in_brief": "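Daily serial passage in broth at subinhibitory drug levels: 1 ml cation-adjusted Mueller-Hinton broth with 5% lysed horse blood; fresh broth for tigecycline. Each day 10 μl inoculum taken from the tube one to two dilutions below MIC matching growth-control turbidity, used to set next MIC.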"}, "Streptococcus pneumoniae [25]": {"tested_on": "Streptococcus pneumoniae", "assay": "Antimicrobial activity against drug-resistant Streptococcus pneumoniae isolate 37 by NCCLS M7-A7 method"}, "Streptococcus pneumoniae [26]": {"tested_on": "Streptococcus pneumoniae", "assay": "Antimicrobial activity against drug-resistant Streptococcus pneumoniae isolate 1076 after 50 passages by multi-step resistance selection technique", "method_in_brief": "as §1"}, "Streptococcus pneumoniae [27]": {"tested_on": "Streptococcus pneumoniae", "assay": "Antimicrobial activity against drug-resistant Streptococcus pneumoniae isolate 1635 after 14 passages with azithromycin measured after 10 antibiotic-free subculture by multi-step resistance selection technique", "method_in_brief": "as §2"}, "Streptococcus pneumoniae [28]": {"tested_on": "Streptococcus pneumoniae", "assay": "Antimicrobial activity against drug-resistant Streptococcus pneumoniae isolate 3009 after 18 passages with levofloxacin measured after 10 antibiotic-free subculture by multi-step resistance selection technique", "method_in_brief": "as §2"}, "Streptococcus pneumoniae [29]": {"tested_on": "Streptococcus pneumoniae", "assay": "Antimicrobial activity against drug-resistant Streptococcus pneumoniae isolate 3665 after 26 passages with clarithromycin measured after 10 antibiotic-free subculture by multi-step resistance selection technique"}, "Streptococcus pneumoniae [30]": {"tested_on": "Streptococcus pneumoniae", "assay": "Antimicrobial activity against drug-resistant Streptococcus pneumoniae isolate 3243 after 41 passages with clarithromycin measured after 10 antibiotic-free subculture by multi-step resistance selection technique"}, "Streptococcus pneumoniae [31]": {"tested_on": "Streptococcus pneumoniae", "assay": "Antimicrobial activity against drug-resistant Streptococcus pneumoniae isolate 2527 after 50 passages by multi-step resistance selection technique", "method_in_brief": "as §1"}, "Streptococcus pneumoniae [32]": {"tested_on": "Streptococcus pneumoniae", "assay": "Antimicrobial activity against drug-resistant Streptococcus pneumoniae isolate 1635 after 14 passages with clindamycin measured after 10 antibiotic-free subculture by multi-step resistance selection technique"}, "Streptococcus pneumoniae [33]": {"tested_on": "Streptococcus pneumoniae", "assay": "Antimicrobial activity against drug-resistant Streptococcus pneumoniae isolate 3665 by NCCLS M7-A7 method"}, "Streptococcus pneumoniae [34]": {"tested_on": "Streptococcus pneumoniae", "assay": "Antimicrobial activity against drug-resistant Streptococcus pneumoniae isolate 1635 after 49 passages with clarithromycin measured after 10 antibiotic-free subculture by multi-step resistance selection technique"}, "Streptococcus pneumoniae [35]": {"tested_on": "Streptococcus pneumoniae", "assay": "Antimicrobial activity against drug-resistant Streptococcus pneumoniae isolate 3009 after 21 passages with gemifloxacin measured after 10 antibiotic-free subculture by multi-step resistance selection technique", "method_in_brief": "as §2"}, "Streptococcus pneumoniae [36]": {"tested_on": "Streptococcus pneumoniae", "assay": "Antimicrobial activity against drug-resistant Streptococcus pneumoniae isolate 2527 after 20 passages with azithromycin measured after 10 antibiotic-free subculture by multi-step resistance selection technique", "method_in_brief": "as §2"}, "Streptococcus pneumoniae [37]": {"tested_on": "Streptococcus pneumoniae", "assay": "Antimicrobial activity against drug-resistant Streptococcus pneumoniae isolate 2527 after 14 passages with gemifloxacin measured after 10 antibiotic-free subculture by multi-step resistance selection technique", "method_in_brief": "as §2"}}}
{"smiles": "CN(C)c1cc(NC(=O)CNC(C)(C)C)c(O)c2c1C[C@H]1C[C@H]3[C@H](N(C)C)C(O)=C(C(N)=O)C(=O)[C@@]3(O)C(O)=C1C2=O", "note": "[TIGECYCLINE]", "values": [{"measurement": "MIC", "setting": "Streptococcus pneumoniae [1]", "value": 0.016, "unit": "µg/mL"}, {"measurement": "MIC", "setting": "Streptococcus pneumoniae [2]", "value": 0.03, "unit": "µg/mL"}, {"measurement": "MIC", "setting": "Streptococcus pneumoniae [3]", "value": 0.03, "unit": "µg/mL"}, {"measurement": "MIC", "setting": "Streptococcus pneumoniae [4]", "value": 0.06, "unit": "µg/mL"}, {"measurement": "MIC", "setting": "Streptococcus pneumoniae [5]", "value": 0.03, "unit": "µg/mL"}, {"measurement": "MIC", "setting": "Streptococcus pneumoniae [6]", "value": 0.03, "unit": "µg/mL"}, {"measurement": "MIC", "setting": "Streptococcus pneumoniae [7]", "value": 0.016, "unit": "µg/mL"}, {"measurement": "MIC", "setting": "Streptococcus pneumoniae [8]", "value": 0.03, "unit": "µg/mL"}, {"measurement": "MIC", "setting": "Streptococcus pneumoniae [9]", "value": 0.03, "unit": "µg/mL"}, {"measurement": "MIC", "setting": "Streptococcus pneumoniae [10]", "value": 0.03, "unit": "µg/mL"}, {"measurement": "MIC", "setting": "Streptococcus pneumoniae [11]", "value": 0.03, "unit": "µg/mL"}, {"measurement": "MIC", "setting": "Streptococcus pneumoniae [12]", "value": 0.03, "unit": "µg/mL"}, {"measurement": "MIC", "setting": "Streptococcus pneumoniae [13]", "value": 0.03, "unit": "µg/mL"}, {"measurement": "MIC", "setting": "Streptococcus pneumoniae [14]", "value": 0.03, "unit": "µg/mL"}, {"measurement": "MIC", "setting": "Streptococcus pneumoniae [15]", "value": 0.016, "unit": "µg/mL"}, {"measurement": "MIC", "setting": "Streptococcus pneumoniae [16]", "value": 0.06, "unit": "µg/mL"}, {"measurement": "MIC", "setting": "Streptococcus pneumoniae [17]", "value": 0.03, "unit": "µg/mL"}, {"measurement": "MIC", "setting": "Streptococcus pneumoniae [18]", "value": 0.03, "unit": "µg/mL"}, {"measurement": "MIC", "setting": "Streptococcus pneumoniae [19]", "value": 0.016, "unit": "µg/mL"}, {"measurement": "MIC", "setting": "Streptococcus pneumoniae [20]", "value": 0.016, "unit": "µg/mL"}, {"measurement": "MIC", "setting": "Streptococcus pneumoniae [21]", "value": 0.03, "unit": "µg/mL"}, {"measurement": "MIC", "setting": "Streptococcus pneumoniae [22]", "value": 0.06, "unit": "µg/mL"}, {"measurement": "MIC", "setting": "Streptococcus pneumoniae [23]", "value": 0.016, "unit": "µg/mL"}, {"measurement": "MIC", "setting": "Streptococcus pneumoniae [24]", "value": 0.016, "unit": "µg/mL"}, {"measurement": "MIC", "setting": "Streptococcus pneumoniae [25]", "value": 0.016, "unit": "µg/mL"}, {"measurement": "MIC", "setting": "Streptococcus pneumoniae [26]", "value": 0.03, "unit": "µg/mL"}, {"measurement": "MIC", "setting": "Streptococcus pneumoniae [27]", "value": 0.03, "unit": "µg/mL"}, {"measurement": "MIC", "setting": "Streptococcus pneumoniae [28]", "value": 0.06, "unit": "µg/mL"}, {"measurement": "MIC", "setting": "Streptococcus pneumoniae [29]", "value": 0.03, "unit": "µg/mL"}, {"measurement": "MIC", "setting": "Streptococcus pneumoniae [30]", "value": 0.03, "unit": "µg/mL"}, {"measurement": "MIC", "setting": "Streptococcus pneumoniae [31]", "value": 0.016, "unit": "µg/mL"}, {"measurement": "MIC", "setting": "Streptococcus pneumoniae [32]", "value": 0.03, "unit": "µg/mL"}, {"measurement": "MIC", "setting": "Streptococcus pneumoniae [33]", "value": 0.016, "unit": "µg/mL"}, {"measurement": "MIC", "setting": "Streptococcus pneumoniae [34]", "value": 0.016, "unit": "µg/mL"}, {"measurement": "MIC", "setting": "Streptococcus pneumoniae [35]", "value": 0.016, "unit": "µg/mL"}, {"measurement": "MIC", "setting": "Streptococcus pneumoniae [36]", "value": 0.03, "unit": "µg/mL"}, {"measurement": "MIC", "setting": "Streptococcus pneumoniae [37]", "value": 0.03, "unit": "µg/mL"}]}
